From ChEMBL document CHEMBL3853263, “Effect of intercalator and Lewis acid-base branched peptide complex formation: boosting affinity towards HIV-1 RRE RNA” (Medchemcomm, 2016) come the findings set out here.

A short description of data set [1]: Cytotoxicity against HIV1 NL4-3 infected human U87 cells transfected with CD4/CXCR4 assessed as decrease in cell viability at 20 to 80 uM after 72 hrs by MTT assay. Format: toxicity, cell-based. As to conditions: u-87mg atcc. In general terms: Tetrazolium dyes change colour on reduction, which living cells bring about.
In data set [2] the test system is Human immunodeficiency virus 1. Description: Antiviral activity against HIV1 NL4-3 infected in human U87 cells transfected with CD4/CXCR4 assessed as inhibition of viral replication at 100 uM preincubated for 1 hr followed by viral infection for 24 hrs and subsequent compound wash out and addition of additional compound measured at 72 hrs post infection by p24 assay. The settings on record: U-87MG ATCC. Format: functional, cell-based. The gist of the method: (§1)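 U87-CD4/CXCR4 cells are seeded at 1 x 10⁴/well and left to adhere overnight. Compounds come from 1 mM stocks in water, diluted in RPMI. Cells are pretreated for 1 h, then infected with NL4-3 (CXCR4-tropic) at MOI 0.01 for 24 h. Cells are PBS-washed and given fresh medium with more compound. p24 is quantified in supernatant at 72 h post-infection.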

A short description of data set [3]: Cytotoxicity against human U87 cells transfected with CD4/CXCR4 assessed as decrease in cell viability up to 100 uM after 24 hrs by MTT assay. The settings on record: u-87mg atcc. In kind it is toxicity, cell-based. An outline of the steps: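 U87 CXCR4 cells are seeded at 1 x 10⁴/well and incubated overnight at 37 °C in 5% CO₂. They are treated with 100, 50 or 10 µM (final) compound for 24 h. Tetrazolium dye is added for 4 h, then solubilization/stop solution for 1 h. A570 is read and normalized to untreated cells set at 1.0.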

Data set [4] in a line: Binding affinity to HIV1 wild type [32P]-labeled RRE-2B RNA after 4 hrs by electrophoretic mobility shift assay. The arrangement: species or system Human immunodeficiency virus 1. An outline of the steps: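 5'-³²P RRE-IIB (4 nM in 2x phosphate buffer, pH 7.0) is refolded at 95 °C for 3 min, then rt for 20 min. It is mixed 1:1 with peptide in water (final 0.001–10 µM) for 4 h at rt. Complexes are resolved by 10% native PAGE at 4 °C. Kd is the 50%-binding concentration from a sigmoidal fit of % RNA bound vs log[peptide]. Triplicates.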
For orientation: In EMSA bound probe runs differently from free probe, usually more slowly.

The subject of data set [5] is Human immunodeficiency virus 1. Description: Antiviral activity against HIV1 NL4-3 infected in human U87 cells transfected with CD4/CXCR4 assessed as inhibition of viral replication at 10 uM preincubated for 1 hr followed by viral infection for 24 hrs and subsequent compound wash out and addition of additional compound measured at 72 hrs post infection by p24 assay relative to control. The settings on record: Human immunodeficiency virus 1, NL4-3, U-87 MG. In kind it is functional, U-87MG ATCC. An outline of the steps: as §1

Data set [6] has as its system Human immunodeficiency virus 1. Description: Antiviral activity against HIV1 NL4-3 infected in human U87 cells transfected with CD4/CXCR4 assessed as inhibition of viral replication preincubated for 1 hr followed by viral infection for 24 hrs and subsequent compound wash out and addition of additional compound measured at 72 hrs post infection by p24 assay. The settings on record: U-87MG ATCC. In kind it is functional, cell-based. The gist of the method: as §1

The test system of data set [7] is Human immunodeficiency virus 1. Description: Antiviral activity against HIV1 NL4-3 infected in human U87 cells transfected with CD4/CXCR4 assessed as inhibition of viral replication at 40 uM preincubated for 1 hr followed by viral infection for 24 hrs and subsequent compound wash out and addition of additional compound measured at 72 hrs post infection by p24 assay relative to control. In kind it is functional, U-87MG ATCC. The settings on record: Human immunodeficiency virus 1, NL4-3, U-87 MG. An outline of the steps: as §1

Structures are written as SMILES. Active and inactive are the calls of the source. No cut-off for these calls is given here. Side chains are listed from the residue outwards. Peptide text beside a SMILES is read from it. * marks the point of attachment. X2 = NCCCC[C@H](NC(=O)[C@@H](N)CCCCN)C(=O)N[C@@H](CCCCNC(=O)c1ccc(B(O)O)cc1)C(=O)*; X3 = NCCCC[C@H](N)C(=O)N[C@@H](CCCCNC(=O)c1ccc(B(O)O)cc1)C(=O)*; Benzoyl(4-B(OH)2) = O=C(c1ccc(B(O)O)cc1)*; Acridin9yl = c1ccc2c(*)c3ccccc3nc2c1

By inhibition is commonly meant the percentage by which the read-out fell short of the control. A word on the Kd: it is the concentration at which binding is half-saturated. In the case of `CC(C)C[C@H](NC(=O)[C@H](CCCCNC(=O)[C@H](CCCCN)NC(=O)[C@H](CCCCN)NC(=O)[C@@H](N)CCCCN)NC(=O)[C@H](CCCCN)NC(=O)[C@H](CCCCN)NC(=O)[C@@H](N)CCCCN)C(=O)N[C@@H](CCCCNC(=O)c1ccc(B(O)O)cc1)C(=O)N[C@@H](CCCCNC(=O)c1ccc(B(O)O)cc1)C(=O)N[C@@H](Cc1ccc(O)cc1)C(N)=O` (H-KKKK([Lys-Lys-Lys])LK(Benzoyl(4-B(OH)2))K(Benzoyl(4-B(OH)2))Y-NH2), the Activity entry in data set [1] and in data set [3] was “Non-Toxic” each time. In addition, the inhibition result in data set [2] was “Active”. Moreover, the Kd in data set [4] amounted to 0.28 µM.

`CC(C)C[C@H](NC(=O)[C@H](CCCCN)NC(=O)[C@H](CCCCNC(=O)[C@H](CCCCN)NC(=O)[C@H](CCCCN)NC(=O)[C@@H](N)CCCCN)NC(=O)[C@H](CCCCN)NC(=O)[C@H](CCCCN)NC(=O)[C@@H](N)CCCCN)C(=O)N[C@@H](CCCCNc1c2ccccc2nc2ccccc12)C(=O)N[C@@H](Cc1ccc(O)cc1)C(N)=O` (H-KKKK([Lys-Lys-Lys])KLK(Acridin9yl)Y-NH2): the Activity result in data set [1] and in data set [3] was “Non-Toxic” throughout. For the same compound, the inhibition result in data set [2] was “Active”. In data set [4], the dissociation constant Kd was found to be 0.02 µM.

As for `CC(C)C[C@H](NC(=O)[C@@H](N)CCCCN)C(=O)N[C@@H](CCCCN)C(=O)NCCCC[C@H](NC(=O)[C@H](CCCCN)NC(=O)[C@H](CC(C)C)NC(=O)[C@@H](N)CCCCN)C(=O)N[C@@H](CCCCN)C(=O)N[C@@H](CCCCN)C(=O)N[C@@H](CCCCNC(=O)c1ccc(B(O)O)cc1)C(=O)N[C@@H](Cc1ccc(O)cc1)C(N)=O` (H-KLKK([Lys-Leu-Lys])KKK(Benzoyl(4-B(OH)2))Y-NH2), the inhibition at 10 µM in data set [5] amounted to 40%. Also, the Activity result in data set [3] is reported as “Non-Toxic”. The Kd in data set [4] was determined as 1.43 µM.

In the case of `NCCCC[C@H](NC(=O)[C@H](CCCCN)NC(=O)[C@@H](N)CCCCN)C(=O)NCCCC[C@H](NC(=O)[C@H](CCCCN)NC(=O)[C@H](CCCCN)NC(=O)[C@@H](N)CCCCN)C(=O)N[C@@H](CCCCNc1c2ccccc2nc2ccccc12)C(=O)N[C@@H](CCCCNc1c2ccccc2nc2ccccc12)C(=O)N[C@@H](CCCCN)C(=O)N[C@@H](Cc1ccc(O)cc1)C(N)=O` (H-KKKK([Lys-Lys-Lys])K(Acridin9yl)K(Acridin9yl)KY-NH2), the Activity entry in data set [1] and in data set [3] was “Non-Toxic” in each case. For the same compound, the inhibition result in data set [2] is “Active”. Also, the inhibition entry in data set [6] is “Dose-dependent effect”. In addition, in data set [7], the inhibition at 40 µM was found to be 90%.

On to `CC(C)C[C@H](NC(=O)[C@@H](N)CC(C)C)C(=O)N[C@@H](CCCCN)C(=O)NCCCC[C@H](NC(=O)[C@H](CCCCN)NC(=O)[C@H](CC(C)C)NC(=O)[C@@H](N)CC(C)C)C(=O)N[C@@H](CCCCN)C(=O)N[C@@H](CCCCNC(=O)c1ccc(B(O)O)cc1)C(=O)N[C@@H](CCCCN)C(=O)N[C@@H](Cc1ccc(O)cc1)C(N)=O` (H-LLKK([Lys-Leu-Leu])KK(Benzoyl(4-B(OH)2))KY-NH2), for which, in data set [3], the Activity result is given as “Non-Toxic”. For the same compound, the dissociation constant Kd in data set [4] was found to be 0.21 µM.

Regarding `CC(C)C[C@H](NC(=O)[C@H](CCCCN)NC(=O)[C@@H](N)CCCCN)C(=O)NCCCC[C@H](NC(=O)[C@H](CC(C)C)NC(=O)[C@H](CCCCN)NC(=O)[C@@H](N)CCCCN)C(=O)N[C@@H](CC(C)C)C(=O)N[C@@H](CCCCN)C(=O)N[C@@H](CCCCNC(=O)c1ccc(B(O)O)cc1)C(=O)N[C@@H](Cc1ccc(O)cc1)C(N)=O` (H-KKLK([Leu-Lys-Lys])LKK(Benzoyl(4-B(OH)2))Y-NH2), in data set [3], the Activity result is “Non-Toxic”. The dissociation constant (Kd) in data set [4] was 0.33 µM.

`CC(C)C[C@H](NC(=O)[C@H](CC(C)C)NC(=O)[C@H](CCCCNC(=O)[C@H](CCCCN)NC(=O)[C@H](CCCCNC(=O)c1ccc(B(O)O)cc1)NC(=O)[C@@H](N)CCCCN)NC(=O)[C@H](CCCCN)NC(=O)[C@H](CCCCNC(=O)c1ccc(B(O)O)cc1)NC(=O)[C@@H](N)CCCCN)C(=O)N[C@@H](CCCCN)C(=O)N[C@@H](Cc1ccc(O)cc1)C(N)=O` (H-KK(Benzoyl(4-B(OH)2))KK([Lys-X3])LLKY-NH2): the Activity entry in data set [3] is on record as “Non-Toxic”. Further, in data set [4], the Kd was 0.66 µM.

`CC(C)C[C@H](NC(=O)[C@H](CCCCN)NC(=O)[C@H](CCCCNC(=O)[C@H](CCCCNC(=O)c1ccc(B(O)O)cc1)NC(=O)[C@H](CCCCN)NC(=O)[C@@H](N)CCCCN)NC(=O)[C@H](CCCCNC(=O)c1ccc(B(O)O)cc1)NC(=O)[C@H](CCCCN)NC(=O)[C@@H](N)CCCCN)C(=O)N[C@@H](CCCCNC(=O)c1ccc(B(O)O)cc1)C(=O)N[C@@H](Cc1ccc(O)cc1)C(N)=O` (H-KKK(Benzoyl(4-B(OH)2))K(X2)KLK(Benzoyl(4-B(OH)2))Y-NH2): the Activity result in data set [3] is reported as “Non-Toxic”. The Kd in data set [4] worked out at 0.12 µM.

Consider `CC(C)C[C@H](NC(=O)[C@H](CCCCNC(=O)c1ccc(B(O)O)cc1)NC(=O)[C@H](CC(C)C)NC(=O)[C@H](CCCCNC(=O)[C@H](CCCCN)NC(=O)[C@H](CCCCN)NC(=O)[C@@H](N)CCCCN)NC(=O)[C@H](CCCCN)NC(=O)[C@H](CCCCN)NC(=O)[C@@H](N)CCCCN)C(=O)N[C@@H](Cc1ccc(O)cc1)C(N)=O` (H-KKKK([Lys-Lys-Lys])LK(Benzoyl(4-B(OH)2))LY-NH2), for which, in data set [3], the Activity entry is “Non-Toxic”. The Kd in data set [4] was 0.13 µM.

Consider `CC(C)C[C@H](NC(=O)[C@H](CCCCNC(=O)[C@H](CCCCN)NC(=O)[C@H](CC(C)C)NC(=O)[C@@H](N)CCCCN)NC(=O)[C@H](CCCCN)NC(=O)[C@H](CC(C)C)NC(=O)[C@@H](N)CCCCN)C(=O)N[C@@H](CCCCN)C(=O)N[C@@H](CCCCNC(=O)c1ccc(B(O)O)cc1)C(=O)N[C@@H](Cc1ccc(O)cc1)C(N)=O` (H-KLKK([Lys-Leu-Lys])LKK(Benzoyl(4-B(OH)2))Y-NH2), for which the Activity result in data set [3] is recorded as “Non-Toxic”. In addition, the equilibrium dissociation constant (Kd) in data set [4] was 0.3 µM.

Consider `CC(C)C[C@H](NC(=O)[C@H](CCCCN)NC(=O)[C@@H](N)CCCCN)C(=O)NCCCC[C@H](NC(=O)[C@H](CC(C)C)NC(=O)[C@H](CCCCN)NC(=O)[C@@H](N)CCCCN)C(=O)N[C@@H](CCCCN)C(=O)N[C@@H](CCCCNC(=O)c1ccc(B(O)O)cc1)C(=O)N[C@@H](CCCCNC(=O)c1ccc(B(O)O)cc1)C(=O)N[C@@H](Cc1ccc(O)cc1)C(N)=O` (H-KKLK([Leu-Lys-Lys])KK(Benzoyl(4-B(OH)2))K(Benzoyl(4-B(OH)2))Y-NH2), for which the Activity result in data set [3] is “Non-Toxic”. For the same compound, the Kd in data set [4] turned out to be 0.17 µM.

As to `CC(C)C[C@H](NC(=O)[C@H](CCCCNc1c2ccccc2nc2ccccc12)NC(=O)[C@H](CCCCNC(=O)[C@H](CCCCN)NC(=O)[C@H](CCCCN)NC(=O)[C@@H](N)CCCCN)NC(=O)[C@H](CCCCN)NC(=O)[C@H](CCCCN)NC(=O)[C@@H](N)CCCCN)C(=O)N[C@@H](CCCCN)C(=O)N[C@@H](Cc1ccc(O)cc1)C(N)=O` (H-KKKK([Lys-Lys-Lys])K(Acridin9yl)LKY-NH2), the inhibition entry in data set [2] is “Active”. Besides, the Activity entry in data set [3] is listed as “Non-Toxic”. The Kd in data set [4] was 0.14 µM.
